ChEMBL document CHEMBL1133675, “New substituted 1-(2,3-dihydrobenzo[1, 4]dioxin-2-ylmethyl)piperidin-4-yl derivatives with alpha(2)-adrenoceptor antagonist activity” (J Med Chem, 2000)
Active and inactive are the calls of the source. Unless noted, the calls are words filed in the database; no cut-off is given here.

Tests used:
D(2) dopamine receptor = D(2) dopamine receptor (Rattus norvegicus, UniProt P61169); test: In vitro inhibition of specific binding of [3H]-YM 09151-2 to Dopamine receptor D2 site in rat striatal tissue.; type: tissue-based, Striatum
Mus musculus [1] = test: In vivo antagonism of guanabenz-induced hypothermia in mice after peroral administration at a dose of 2.5-40 mg/kg; type: functional; details: po
In short: (§1)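 Male NMRI mice (30-32 g), five per dose; vehicle or drug by oral gavage, guanabenz 1 mg/kg ip 35 min later. Rectal temperature by thermistor 25 min post-guanabenz; inhibition scored as temperature > 36 °C. Active range is doses giving inhibition in more than 80% of mice.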

Mus musculus [2] = test: In vivo antagonism of guanabenz-induced hypothermia in mice after intraperitoneal administration at a dose of 2.5-10 mg/kg; type: functional; details: ip
In short: (§2)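 Male NMRI mice, 30-32 g, 5 per dose; test drug or vehicle given ip, then 5 min later guanabenz 1 mg/kg ip. Rectal temperature read by thermistor probe 25 min after guanabenz. Inhibition means temperature > 36 °C. Active dose range = doses inhibiting in more than 80% of animals.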

[3] = biological target: T1, Adrenergic receptor alpha-1 (Rattus norvegicus, UniProt P15823+P23944+P43140); test: In vitro inhibition of specific binding of [3H]- prazosin to alpha-1 adrenergic receptor site in rat brain membranes.; type: cell membranes
T1 sequence (P15823 whole entry): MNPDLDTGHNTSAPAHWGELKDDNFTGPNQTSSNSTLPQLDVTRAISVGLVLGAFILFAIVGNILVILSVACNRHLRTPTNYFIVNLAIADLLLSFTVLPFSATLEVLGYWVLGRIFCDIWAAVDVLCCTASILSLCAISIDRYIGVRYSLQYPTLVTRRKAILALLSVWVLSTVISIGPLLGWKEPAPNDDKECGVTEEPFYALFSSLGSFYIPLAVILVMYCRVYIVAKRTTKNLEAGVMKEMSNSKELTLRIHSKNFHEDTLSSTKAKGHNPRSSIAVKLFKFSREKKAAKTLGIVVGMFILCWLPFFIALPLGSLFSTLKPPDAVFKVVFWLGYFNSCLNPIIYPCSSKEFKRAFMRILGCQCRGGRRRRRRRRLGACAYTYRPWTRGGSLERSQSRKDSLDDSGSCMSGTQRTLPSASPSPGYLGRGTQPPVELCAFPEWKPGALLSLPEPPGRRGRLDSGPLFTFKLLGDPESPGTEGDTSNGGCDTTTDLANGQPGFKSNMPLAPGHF
T1 sequence (P23944 whole entry): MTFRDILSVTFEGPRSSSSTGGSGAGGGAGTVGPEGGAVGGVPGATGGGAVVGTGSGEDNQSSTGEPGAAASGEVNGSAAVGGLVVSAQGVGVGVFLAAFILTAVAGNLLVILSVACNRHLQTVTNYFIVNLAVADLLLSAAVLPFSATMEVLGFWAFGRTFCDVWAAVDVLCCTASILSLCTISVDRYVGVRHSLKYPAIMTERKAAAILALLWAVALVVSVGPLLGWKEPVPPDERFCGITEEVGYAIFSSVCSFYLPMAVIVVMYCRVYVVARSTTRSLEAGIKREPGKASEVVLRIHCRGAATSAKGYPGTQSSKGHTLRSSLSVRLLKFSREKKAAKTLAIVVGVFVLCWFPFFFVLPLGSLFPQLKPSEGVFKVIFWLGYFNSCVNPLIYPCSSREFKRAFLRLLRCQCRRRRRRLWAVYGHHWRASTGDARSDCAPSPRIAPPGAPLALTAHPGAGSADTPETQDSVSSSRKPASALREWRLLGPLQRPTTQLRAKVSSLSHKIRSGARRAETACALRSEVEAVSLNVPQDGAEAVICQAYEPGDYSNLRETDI
T1 sequence (P43140 whole entry): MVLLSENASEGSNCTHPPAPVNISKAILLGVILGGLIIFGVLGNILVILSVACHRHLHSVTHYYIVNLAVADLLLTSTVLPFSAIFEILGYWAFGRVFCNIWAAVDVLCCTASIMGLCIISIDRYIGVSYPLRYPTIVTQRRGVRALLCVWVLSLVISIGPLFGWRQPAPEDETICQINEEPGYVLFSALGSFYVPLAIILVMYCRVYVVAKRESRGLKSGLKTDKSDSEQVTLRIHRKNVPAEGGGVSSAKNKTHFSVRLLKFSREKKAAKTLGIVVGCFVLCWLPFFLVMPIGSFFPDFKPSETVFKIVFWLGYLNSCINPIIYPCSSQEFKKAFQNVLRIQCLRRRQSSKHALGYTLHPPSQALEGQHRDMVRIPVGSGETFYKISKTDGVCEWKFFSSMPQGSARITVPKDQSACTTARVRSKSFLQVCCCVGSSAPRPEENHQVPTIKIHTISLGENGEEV

[4] = biological target: T2, Adrenergic receptor alpha-2 (Rattus norvegicus, UniProt P22086+P19328+P22909); test: In vitro inhibition of binding of [3H]-RX-821002 to alpha-2 adrenergic receptor site in rat brain membranes.; type: cell membranes
T2 sequence (P22086 whole entry): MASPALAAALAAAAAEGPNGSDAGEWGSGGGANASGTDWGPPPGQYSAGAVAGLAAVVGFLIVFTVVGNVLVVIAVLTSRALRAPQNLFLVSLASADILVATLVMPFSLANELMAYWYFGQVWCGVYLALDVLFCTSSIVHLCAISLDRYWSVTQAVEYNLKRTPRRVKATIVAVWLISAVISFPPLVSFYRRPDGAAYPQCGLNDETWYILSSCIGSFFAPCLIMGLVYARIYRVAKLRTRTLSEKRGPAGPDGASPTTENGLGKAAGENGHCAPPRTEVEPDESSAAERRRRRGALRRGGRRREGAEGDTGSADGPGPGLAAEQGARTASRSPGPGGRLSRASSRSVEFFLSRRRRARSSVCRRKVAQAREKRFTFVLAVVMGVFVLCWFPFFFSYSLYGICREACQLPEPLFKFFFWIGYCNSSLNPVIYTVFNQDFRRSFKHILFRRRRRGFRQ
T2 sequence (P19328 whole entry): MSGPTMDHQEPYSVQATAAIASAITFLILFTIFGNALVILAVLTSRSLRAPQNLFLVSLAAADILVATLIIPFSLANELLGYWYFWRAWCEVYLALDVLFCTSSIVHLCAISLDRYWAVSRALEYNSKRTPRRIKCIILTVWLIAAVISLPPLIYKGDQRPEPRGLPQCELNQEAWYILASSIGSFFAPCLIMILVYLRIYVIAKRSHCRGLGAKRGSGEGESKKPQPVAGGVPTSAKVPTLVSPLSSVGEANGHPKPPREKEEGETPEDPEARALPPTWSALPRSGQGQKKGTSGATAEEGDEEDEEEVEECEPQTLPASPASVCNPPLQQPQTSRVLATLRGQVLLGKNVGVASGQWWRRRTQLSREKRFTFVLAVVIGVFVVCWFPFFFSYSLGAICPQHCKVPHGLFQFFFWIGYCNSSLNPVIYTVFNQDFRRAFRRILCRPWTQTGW
T2 sequence (P22909 whole entry): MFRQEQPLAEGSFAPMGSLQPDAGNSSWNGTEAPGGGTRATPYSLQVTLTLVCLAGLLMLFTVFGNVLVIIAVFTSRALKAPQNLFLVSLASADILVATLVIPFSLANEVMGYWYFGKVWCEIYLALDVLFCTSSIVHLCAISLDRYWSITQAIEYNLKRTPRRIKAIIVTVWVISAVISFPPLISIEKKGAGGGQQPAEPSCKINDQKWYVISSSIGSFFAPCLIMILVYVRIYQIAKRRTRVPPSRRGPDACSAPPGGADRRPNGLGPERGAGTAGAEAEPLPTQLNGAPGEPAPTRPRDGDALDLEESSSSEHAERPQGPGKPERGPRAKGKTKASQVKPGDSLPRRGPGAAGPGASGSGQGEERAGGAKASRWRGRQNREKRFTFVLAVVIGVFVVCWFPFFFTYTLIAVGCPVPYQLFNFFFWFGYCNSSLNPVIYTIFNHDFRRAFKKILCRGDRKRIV

Mus musculus [5] = test: In vivo antagonism of guanabenz-induced hypothermia in mice after peroral administration at a dose of 10-40 mg/kg; type: functional; details: po
In short: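 Male NMRI mice (30-32 g) dosed by oral gavage with drug or vehicle; 35 min later, guanabenz 1 mg/kg ip. Rectal temperature was taken 25 min after guanabenz with a thermistor probe. Inhibition meant temperature > 36 °C. Five mice were used per dose. The active dose range is the doses inhibiting hypothermia in more than 80% of animals.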

Mus musculus [6] = test: In vivo antagonism of guanabenz-induced hypothermia in mice after intraperitoneal administration at a dose of 0.63-10 mg/kg; type: functional; details: ip; in short: as §2
Mus musculus [7] = test: In vivo antagonism of guanabenz-induced hypothermia in mice after intraperitoneal administration; type: functional; details: ip
In short: (§3)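 Male NMRI mice, 30-32 g, 5 per dose; test drug or vehicle given ip, then 5 min later guanabenz 1 mg/kg ip. Rectal temperature read by thermistor probe 25 min after guanabenz. Inhibition means temperature > 36 °C. […] Active dose range = doses inhibiting in more than 80% of animals.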

Mus musculus [8] = test: In vivo antagonism of guanabenz-induced hypothermia in mice after peroral administration; Inactive; type: functional, organism-based
In short: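 Male NMRI mice (30-32 g), five per dose; vehicle or drug by oral gavage, guanabenz 1 mg/kg ip 35 min later. Rectal temperature by thermistor 25 min post-guanabenz; inhibition scored as temperature > 36 °C. […] Active range is doses giving inhibition in more than 80% of mice.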

Mus musculus [9] = test: In vivo antagonism of guanabenz-induced hypothermia in mice after intraperitoneal administration; […]; type: functional, organism-based; in short: as §3
Mus musculus [10] = test: In vivo antagonism of guanabenz-induced hypothermia in mice after intraperitoneal administration at a dose of 10 mg/kg; type: functional; details: ip; in short: as §3
Mus musculus [11] = test: In vivo antagonism of guanabenz-induced hypothermia in mice after intraperitoneal administration at a dose of 10-40 mg/kg; type: functional; details: ip; in short: as §3
Mus musculus [12] = test: In vivo antagonism of guanabenz-induced hypothermia in mice after intraperitoneal administration at a dose of 2.5 mg/kg; type: functional; details: ip; in short: as §3
Mus musculus [13] = test: In vivo antagonism of guanabenz-induced hypothermia in mice after intraperitoneal administration at a dose of 0.63 mg/kg; type: functional; details: ip; in short: as §3
Mus musculus [14] = test: In vivo antagonism of guanabenz-induced hypothermia in mice after intraperitoneal administration at a dose of 0.04-10 mg/kg; type: functional; details: ip; in short: as §3
Mus musculus [15] = test: In vivo antagonism of guanabenz-induced hypothermia in mice after peroral administration at a dose of 10 mg/kg; type: functional; details: route oral; in short: as §1
Mus musculus [16] = test: In vivo antagonism of guanabenz-induced hypothermia in mice after intraperitoneal administration at a dose of 1 mg/kg; type: functional; details: ip; in short: as §3

D(2) dopamine receptor, sequence (P61169 whole entry): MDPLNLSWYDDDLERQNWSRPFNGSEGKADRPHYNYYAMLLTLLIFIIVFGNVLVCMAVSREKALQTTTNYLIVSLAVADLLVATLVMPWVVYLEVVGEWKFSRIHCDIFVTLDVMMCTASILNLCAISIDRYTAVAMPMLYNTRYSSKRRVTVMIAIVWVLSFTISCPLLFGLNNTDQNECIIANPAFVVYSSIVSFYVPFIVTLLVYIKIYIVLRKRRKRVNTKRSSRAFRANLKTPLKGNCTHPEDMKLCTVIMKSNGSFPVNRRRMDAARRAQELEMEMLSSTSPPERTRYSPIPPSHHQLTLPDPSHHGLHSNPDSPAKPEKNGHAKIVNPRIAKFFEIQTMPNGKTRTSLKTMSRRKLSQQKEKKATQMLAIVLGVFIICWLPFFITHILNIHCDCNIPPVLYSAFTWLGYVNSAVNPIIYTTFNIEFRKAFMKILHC

IC50 (D(2) dopamine receptor) [nM]	IC50 [3] [nM]	IC50 [4] [nM]	SMILES	also measured
320	200	4.5	COc1cc(OC)c(N2CCN(CCC3CCN(CC4COc5ccccc5O4)CC3)C2=O)c(OC)c1 (stereo not given)	ED50 (Mus musculus [1]): 1.07 mg/kg; ED50 (Mus musculus [2]): 0.41 mg/kg
550	70	25	O=C1Nc2ccccc2CN1CC1CCN(CC2COc3ccccc3O2)CC1 (stereo not given)	
			O=C(NCCC1CCN(CC2COc3ccccc3O2)CC1)NCc1ccccc1 (stereo not given)	ED50 (Mus musculus [7]): 1.78 mg/kg
80	85	1.8	Cc1cccc(C)c1N1CCN(CCC2CCN(CC3COc4ccccc4O3)CC2)C1=O (stereo not given)	ED50 (Mus musculus [5]): 5.01 mg/kg; ED50 (Mus musculus [2]): 0.41 mg/kg
			O=C(NCCC1CCN(CC2COc3ccccc3O2)CC1)Oc1ccccc1 (stereo not given)	NA (Mus musculus [8]): inactive; NA (Mus musculus [9]): inactive
			O=C(NC(=S)NCCC1CCN(CC2COc3ccccc3O2)CC1)c1ccccc1 (stereo not given)	NA (Mus musculus [8]): inactive; NA (Mus musculus [9]): inactive
25	20	2	O=C(NCCC1CCN(CC2COc3ccccc3O2)CC1)c1ccccc1[N+](=O)[O-] (stereo not given)	
16	18	5	O=C1Nc2ccccc2CN1CCC1CCN(CC2COc3ccccc3O2)CC1 (stereo not given)	
			O=C(NCCC1CCN(CC2COc3ccccc3O2)CC1)C(c1ccccc1)c1ccccc1 (stereo not given)	NA (Mus musculus [8]): inactive; NA (Mus musculus [9]): inactive
1.8	11.5	1	O=C(Cc1ccccc1[N+](=O)[O-])NCCC1CCN(CC2COc3ccccc3O2)CC1 (stereo not given)	
135	70	4	CCOc1cccc(OCC)c1N1CCN(CCC2CCN(CC3COc4ccccc4O3)CC2)C1=O (stereo not given)	ED50 (Mus musculus [1]): 0.53 mg/kg; ED50 (Mus musculus [10]): 0.89 mg/kg
			O=C(NCCC1CCN(CC2COc3ccccc3O2)CC1)Nc1ccc(O)cc1 (stereo not given)	NA (Mus musculus [9]): inactive
			O=C1N(CCC2CCN(CC3COc4ccccc4O3)CC2)CCN1c1ccc(F)cc1 (stereo not given)	ED50 (Mus musculus [11]): 2.51 mg/kg
50	70	10	COc1ccccc1CC(=O)NCCC1CCN(CC2COc3ccccc3O2)CC1 (stereo not given)	
480	180	36	CC(C)c1cccc(C(C)C)c1N1CCN(CCC2CCN(CC3COc4ccccc4O3)CC2)C1=O (stereo not given)	
35	42	2	O=C(NCCC1CCN(CC2COc3ccccc3O2)CC1)NC1CCCCC1 (stereo not given)	ED50 (Mus musculus [12]): 0.69 mg/kg; NA (Mus musculus [8]): inactive
			COc1ccc(NC(=O)NCCC2CCN(CC3COc4ccccc4O3)CC2)cc1 (stereo not given)	ED50 (Mus musculus [13]): 0.27 mg/kg
			S=C(NCCC1CCN(CC2COc3ccccc3O2)CC1)Nc1ccccc1 (stereo not given)	ED50 (Mus musculus [14]): 0.02 mg/kg
1130			COC(=O)[C@@H]1[C@H]2C[C@H]3c4[nH]c5ccccc5c4CCN3C[C@@H]2CC[C@@H]1O [YOHIMBINE]	ED50 (Mus musculus [15]): 1.23 mg/kg; ED50 (Mus musculus [16]): 0.56 mg/kg

SMILES	IC50 (D(2) dopamine receptor) [nM]	IC50 [3] [nM]	IC50 [4] [nM]	also measured
c1ccc2c(c1)OCC(C1=NCCN1)O2 (stereo not given) [IDAZOXAN]	> 10000			ED50 (Mus musculus [5]): 0.89 mg/kg; ED50 (Mus musculus [6]): 0.31 mg/kg
